Assay results: ChEMBL document CHEMBL5674869, “The Histone Methyltransferase Inhibitor A-366 Uncovers a Role for G9a/GLP in the Epigenetics of Leukemia” (PLoS One, 2015)
pEC50: −log10 of the molar value. Calls of active or inactive are those of the source. The calls are words filed in the database; no cut-off is given here.

Legend:
[1] = test system: MCF7; test: Antiproliferative activity against human MCF7 cells assessed as inhibition of colony formation at 10 uM after 14 days by crystal violet staining based clonogenic assay; type: functional, cell-based; conditions: time 14.0 day
Outline: (§1)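 Clonogenic assay: 500 live cells per well were seeded into six-well plates in drug-free medium. Compound diluted in culture medium was added 24 h later. Cells were cultured at 37°C, then fixed and stained with 0.2% crystal violet. Colonies were counted on an automated colony counter.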

[2] = test system: MDA-MB-231; test: Antiproliferative activity against human MDA-MB-231 cells assessed as inhibition of colony formation at 10 uM after 14 days by crystal violet staining based clonogenic assay; type: functional, cell-based; conditions: time 14.0 day; outline: as §1
[3] = test system: HT-1080; test: Antiproliferative activity against human HT-1080 cells after 5 days by Cell-Titer-Glo assay; type: functional, cell-based; conditions: HT-1080, 120 h
Outline: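 ATCC tumor lines were grown in their recommended media with 10% FBS and STR-authenticated. Cells were exposed to compound for the stated number of days. Viable cells were read by CellTiter-Glo endpoint. Inhibition was the ratio of treated to untreated wells, with cell-free wells set as 100% inhibition. The EC50 was taken from the dose response.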

[4] = target: T1, Histone-lysine N-methyltransferase EHMT2 (Homo sapiens) (UniProt Q96KQ7); test: Inhibition of G9a in human PC-3 cells assessed as effect on H3k4me3 levels at 0.3 to 3 uM after 72 hrs by Western blot analysis; type: cell-based; conditions: dose 0.3-3 µM
T1 sequence (whole entry): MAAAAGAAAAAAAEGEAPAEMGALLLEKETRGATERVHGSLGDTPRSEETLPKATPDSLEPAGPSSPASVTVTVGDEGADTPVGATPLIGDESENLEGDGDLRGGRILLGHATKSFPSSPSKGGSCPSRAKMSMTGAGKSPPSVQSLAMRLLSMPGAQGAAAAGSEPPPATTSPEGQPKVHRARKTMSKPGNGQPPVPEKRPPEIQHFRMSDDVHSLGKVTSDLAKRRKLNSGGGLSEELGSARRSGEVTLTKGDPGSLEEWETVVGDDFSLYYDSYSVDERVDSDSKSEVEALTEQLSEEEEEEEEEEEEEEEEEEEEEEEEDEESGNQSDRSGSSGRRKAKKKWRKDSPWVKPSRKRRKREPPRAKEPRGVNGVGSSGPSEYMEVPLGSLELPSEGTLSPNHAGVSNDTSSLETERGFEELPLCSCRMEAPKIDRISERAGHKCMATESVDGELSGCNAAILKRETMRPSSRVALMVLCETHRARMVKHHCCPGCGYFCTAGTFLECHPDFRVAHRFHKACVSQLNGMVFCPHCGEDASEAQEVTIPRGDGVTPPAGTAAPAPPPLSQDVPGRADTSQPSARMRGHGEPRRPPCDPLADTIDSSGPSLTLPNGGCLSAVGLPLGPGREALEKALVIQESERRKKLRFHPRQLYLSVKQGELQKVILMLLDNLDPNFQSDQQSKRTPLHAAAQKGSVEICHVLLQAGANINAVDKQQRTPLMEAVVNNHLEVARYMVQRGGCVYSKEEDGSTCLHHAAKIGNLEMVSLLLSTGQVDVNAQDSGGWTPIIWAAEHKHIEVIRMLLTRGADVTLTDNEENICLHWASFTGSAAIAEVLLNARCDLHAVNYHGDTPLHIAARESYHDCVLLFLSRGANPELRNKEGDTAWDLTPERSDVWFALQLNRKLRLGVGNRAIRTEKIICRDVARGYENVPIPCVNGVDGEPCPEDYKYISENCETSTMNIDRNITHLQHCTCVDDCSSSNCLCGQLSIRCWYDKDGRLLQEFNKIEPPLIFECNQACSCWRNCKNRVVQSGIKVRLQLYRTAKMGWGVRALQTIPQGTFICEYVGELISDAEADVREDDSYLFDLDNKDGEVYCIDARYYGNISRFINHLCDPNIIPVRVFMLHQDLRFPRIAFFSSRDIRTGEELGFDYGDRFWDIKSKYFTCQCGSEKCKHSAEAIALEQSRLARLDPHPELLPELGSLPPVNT
Outline: (§2)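 PC-3 prostate cells incubated with DMSO, 0.3 or 3 μM compound for 72 h. Lysates probed by western blot with antibodies to H3K9me2, H3K4me2, H3K4me3, H3K9me3, H4K20me1, H4K20me3, H3K36me2 and H3K27me3.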

[5] = target: T1, Histone-lysine N-methyltransferase EHMT2 (Homo sapiens); test: Inhibition of G9a in human PC-3 cells assessed as effect on H3k9me3 levels at 0.3 to 3 uM after 72 hrs by Western blot analysis; type: cell-based; conditions: dose 0.3-3 µM; outline: as §2
[6] = target: T1, Histone-lysine N-methyltransferase EHMT2 (Homo sapiens); test: Inhibition of G9a in human PC-3 cells assessed as effect on H3k36me2 levels at 0.3 to 3 uM after 72 hrs by Western blot analysis; type: cell-based; conditions: dose 0.3-3 µM; outline: as §2
[7] = test system: MCF7; test: Antiproliferative activity against human MCF7 cells assessed as effect on colony formation at 0.1 to 10 uM after 14 days by crystal violet staining based clonogenic assay; type: functional, cell-based; conditions: dose 0.1-10 µM, time 14.0 day; outline: as §1
[8] = test system: MDA-MB-231; test: Antiproliferative activity against human MDA-MB-231 cells assessed as effect on colony formation at 0.1 to 10 uM after 14 days by crystal violet staining based clonogenic assay; type: functional, cell-based; conditions: dose 0.1-10 µM, time 14.0 day; outline: as §1
[9] = test system: MV4-11; test: Antiproliferative activity against human MV4-11 cells after 14 days by Cell-titer Glo assay; type: functional, cell-based; conditions: time 14.0 day
Outline: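 Leukemia cells (MV4;11 or HL-60) in medium with 10% FBS were treated with a dose range of compound for 14 days. Proliferation was read by CellTiter-Glo endpoint, with inhibition set against untreated controls and cell-free wells as 100% inhibition. Viability was also measured in parallel by trypan blue exclusion.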

[10] = test system: MV4-11; test: Induction of cell cycle arrest in human MV4-11 cells assessed as increase in subG0/G1 cells after 14 days by propidium iodide staining based flow cytometry; type: functional; conditions: time 14.0 day
Outline: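 MV4;11 cells treated 14 days with compound over a concentration range. They were then washed in cold PBS and stained 20 min with 50 μg/ml propidium iodide, 0.1 mg/ml RNase A, 0.1% BSA and 0.1% Triton X-100. Cell-cycle DNA content, including sub-G1/G0 fraction, measured by flow cytometry on BD LSR-II.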

[11] = Drug level in SCID/beige mouse liver xenografted with human MV4-11 cells at 30 mg/kg/day via osmotic-mini pump; type: ADME, organism-based; conditions: in vivo
Outline: (§3)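 Tumor-bearing SCID-beige female mice (6–8 wk) with subcutaneous flank MV4;11 xenografts (5 x 10^6 cells in 50% Matrigel, grown to ~200 mm3). Compound given by osmotic mini-pump at 30 mg/kg/day in 98% PEG-400/2% Tween-80. Separate PK/PD arm sacrificed after 2, 7 and 14 days of treatment; plasma and tissues collected and analyzed for drug levels.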

[12] = Drug level in SCID/beige mouse muscle xenografted with human MV4-11 cells at 30 mg/kg/day via osmotic-mini pump; type: ADME, organism-based, Muscle tissue; conditions: in vivo; outline: as §3
[13] = Drug level in SCID/beige mouse brain xenografted with human MV4-11 cells at 30 mg/kg/day via osmotic-mini pump; type: ADME, organism-based; conditions: in vivo; outline: as §3

Structure (SMILES) | Activity [1] | Activity [2] | pEC50 [3] | inhibition [4] | inhibition [5] | inhibition [6] | Activity [7] | Activity [8] | Activity [9] | Activity [10] | Drug uptake [11] | Drug uptake [12] | Drug uptake [13]
COc1cc2c(NC3CCN(C(C)C)CC3)nc(C3CCCCC3)nc2cc1OCCCN1CCCC1 | Active | Active | 6.30 | – | – | – | – | – | – | – | – | – | –
COc1cc2c(cc1OCCCN1CCCC1)N=C(N)C21CCC1 | – | – | – | inactive | inactive | inactive | inactive | inactive | Active | Active | Active | Active | Active
